The list is a sample of the results.
PGC1a Ac signal – raises PGC1a acetylation signal in U2OS cells | U2OS PGC1a acetylation AlphaScreen, overnight | AID 651723 | 350,000 compounds, 0.21% hits | activation, % at 15.6 µM;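 active = every replicate reaching activation of at least 50%, whatever the mean replicate activation; inconclusive = replicates that disagree or another doubt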;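 note: hits raise the AlphaScreen acetylation signal above neutral controls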
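detection = AlphaScreen lysate read | assay system = U2OS cells expressing flag-PGC1a plus GCN5 | input = 7000 cells/well | dosing = one concentration | times = compound overnight at 37 °C, each detection step 1 h RT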
G6PC hep suppr – PGC-1a acetylation activators affecting G6PC expression in hepatocytes | primary mouse hepatocytes, G6PC mRNA qPCR, forskolin | 240 tested, under 10 active | G6PC suppression (normalized activity, % of positive control; higher = more suppression), % at 26 µM | shares compounds with PGC1a Ac signal | AID 743463;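 active = dose curves showing G6PC suppression whose half-maximal dose is at most twice the top valid dose; inconclusive = flat curves with moderate negative activity, or unreliable fits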;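 note: G6PC expression relative to GAPDH housekeeping gene as delta delta Ct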
Hep PCK1 suppr – hepatocyte PCK1 expression change via PGC-1a acetylation activation. PCK1 expression decrease, unspecified at 26 µM. 230 tested, under 10 active. primary mouse hepatocytes, PCK1 mRNA qPCR, forskolin-stimulated. shares compounds with PGC1a Ac signal;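 active = compounds lowering PCK1 expression whose fitted half-maximal concentration is at most twice the top tested dose; inconclusive = flat fit with moderate opposite-direction effect, or poor fit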;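 note: higher delta delta Ct means lower PCK1 expression so positive values indicate hits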
PGC1a hep suppr – PGC-1a acetylation activators affecting PGC-1a expression in hepatocytes. primary mouse hepatocytes, PGC-1a mRNA qPCR, forskolin; top dose 26 µM. max activity (PGC-1a expression decrease), %. shares compounds with PGC1a Ac signal. 240 tested, under 10 active;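 active = compound lowering PGC-1a expression with fitted half-maximal concentration at most twice its top tested dose; inconclusive = flat curve with moderate opposite-direction effect, or poor fit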
Of the large screens only hits and unclear results are named; the others gave an inactive call (follow-up assays come after a bar, where shown).

COc1ccc(-c2cnc3c(c2)C(=O)N([C@H](C)CO)C[C@H](C)[C@H](CN(C)S(=O)(=O)c2cccs2)O3)cc1	none
C=CCN1C(=O)C(CC(=O)Nc2ccccc2F)S/C1=N\c1nccs1 (configuration not stated)	none
CCCCn1c(CN(Cc2ccccc2)Cc2ccccc2)nc2c1c(=O)n(C)c(=O)n2C	PGC1a Ac signal inconclusive | G6PC hep suppr inactive | Hep PCK1 suppr inactive | PGC1a hep suppr inactive
CN(c1cc2c(c3c1ccn3C)C1CCC2C1)C1CCCCC1 (configuration not stated)	none
c1cc2c3c(cccc3c1)C(N1CCCCCC1)=N2	PGC1a Ac signal 86
CCCOC(=O)c1ccc(-n2nnnc2SCC(=O)N2CCCCC2)cc1	none
CC12CCC(C1)C(C)(C)C2NS(=O)(=O)c1ccc(F)cc1 (configuration not stated)	PGC1a Ac signal inconclusive | G6PC hep suppr inactive | PGC1a hep suppr inconclusive
CCCCOc1ccc(CNC(=O)NS(=O)(=O)c2ccc(OCC(C)C)cc2)cc1	none
N#Cc1c(-c2cccc(Br)c2)cc(-c2ccco2)[nH]c1=O	none
COc1ccc(OCCc2nnc(N)s2)cc1	none
Cc1cc(=O)oc2cc(OCC(=O)OCC(=O)Nc3ccccc3F)ccc12	none
CC1(C)OC(=O)C(=Cc2ccc[nH]2)C(=O)O1	none
O=C(/C=C/c1cccnc1)/C=C/c1cccnc1	none
CCOC(=O)c1ccc(NC(=O)c2nc(S(=O)(=O)Cc3ccccc3)ncc2Cl)cc1	PGC1a Ac signal 78
Cc1ccc(C(=O)NNC(=O)c2cccc(Br)c2)cc1	none
CCOC(=O)NC(=O)CSc1nnnn1-c1ccc(C)cc1	none
OC(c1cc(-c2ccc(Cl)cc2)nc2ccccc12)C1CCCCN1 (configuration not stated)	PGC1a Ac signal inconclusive | G6PC hep suppr inactive | Hep PCK1 suppr inactive | PGC1a hep suppr inactive
CCN1CCN(c2ncc(C(=O)Nc3cc(Cl)ccc3OC)c3ccccc23)CC1	none | G6PC hep suppr inactive | Hep PCK1 suppr inconclusive | PGC1a hep suppr inactive
CCn1c(C(=O)NC2CCC(C)CC2)cc2sccc21 (configuration not stated)	none
CC1(Cc2ccc(Cl)cc2)C(=O)Nc2ccc(-c3cccnc3)cc21 (configuration not stated)	none
CCc1nnc(N/N=C/c2ccccc2Cl)n1N	none
CCN(CC)C1CC(=O)N(c2ccc(Br)cc2)C1=O (configuration not stated)	none
O=C(CCl)N=c1sccn1Cc1ccccc1Cl	none
CCOC(=O)NC(=S)Nc1cccc(NC(=S)NC(=O)OCC)c1	none
COc1ccc(S(=O)(=O)N(C)C[C@H]2Oc3c(NS(=O)(=O)c4ccc(C)cc4)cccc3C(=O)N([C@H](C)CO)C[C@H]2C)cc1	none
CC(C)c1ccc(/C=N/NC(=O)C2CCCC2)cc1	none
c1ccc(C(c2nnnn2Cc2cccs2)N2CCN(C3CCCC3)CC2)cc1 (configuration not stated)	none | G6PC hep suppr inactive | Hep PCK1 suppr inactive | PGC1a hep suppr inactive
CCCCCCC[C@@H](C/C=C/CCC(=O)O)OC	none
O=C(Nc1ccc(N2CCN(C(=O)c3ccccc3)CC2)cc1)c1ccc([N+](=O)[O-])o1	PGC1a Ac signal 122
O=C(c1cc2ccccc2o1)N1CC=C(c2ccccc2)CC1	none
Clc1ccc(-c2csc(N3CCSCC3)n2)cc1	none | G6PC hep suppr inactive | Hep PCK1 suppr inactive | PGC1a hep suppr inactive
COc1ccc(-c2cc(-c3ccccc3O)[nH]n2)cc1OC	PGC1a Ac signal 95 | G6PC hep suppr inactive | Hep PCK1 suppr inactive | PGC1a hep suppr inactive
CCCCN(CC)CCCNC(=O)c1cc2c(=O)n(CC)c3ccccc3c2s1	PGC1a Ac signal inconclusive | G6PC hep suppr inactive | Hep PCK1 suppr inactive | PGC1a hep suppr inactive
Cc1noc(C)c1CSc1nnc(-c2cccnc2)n1C1CCCCC1C (configuration not stated)	none
CCCNC(=O)c1nnsc1S(=O)(=O)c1ccc(Cl)cc1	PGC1a Ac signal 82
CCC(=O)N1C[C@H](C)[C@H](OC)CN(C)C(=O)c2cc(NC(=O)c3cnccn3)ccc2OC[C@@H]1C	none
COc1cc(/C=C2\SC(=O)NC2=O)ccc1Oc1ccc([N+](=O)[O-])cn1	none
O=c1cc(CSc2ccccn2)[nH]c(=O)[nH]1	none
OCCN(Cc1ccccc1)CC1CCCCC1	none
CCOCCn1c(CN(Cc2ccccc2)Cc2ccccc2)nc2c1c(=O)[nH]c(=O)n2C	PGC1a Ac signal inconclusive | G6PC hep suppr inactive | Hep PCK1 suppr inactive | PGC1a hep suppr inactive
CCC(=O)Nc1ccc2c(c1)OC[C@@H](C)N(C(=O)c1cnccn1)C[C@H](C)[C@H](OC)CN(C)C2=O	none
OC[C@@H]1CN(Cc2ccccc2)C[C@H](n2cnc3c(NCc4ccco4)ncnc32)O1	none
CCOCCOC(=O)C(C)Oc1ccc(Oc2nc(Cl)ccc2Cl)cc1 (configuration not stated)	none
CCC(=O)N[C@H]1CC[C@H](CC(=O)OC)O[C@H]1CO	none
CCOC(=O)CCS(=O)(=O)c1nc(-c2ccccc2)cc(C(F)(F)F)n1	none
c1ccc(-c2c(-c3ccccc3)n(Cc3ccco3)c3ncnc(NCCCn4ccnc4)c23)cc1	PGC1a Ac signal 125 | G6PC hep suppr inactive | Hep PCK1 suppr inactive | PGC1a hep suppr inactive
O=C(C[C@H]1CC[C@@H](NC(=O)c2ccccc2)[C@H](CO)O1)Nc1ccc(-c2ccccc2)cc1	none
COc1ccc(S(=O)(=O)N[C@@H]2CC[C@H](CCNC(=O)c3ccccc3F)O[C@H]2CO)cc1	none
COc1ccc(C(CC(=O)Nc2ccccn2)N2Cc3ccccc3C2=O)cc1 (configuration not stated)	none
O=C(Nc1ccc(F)cc1)N1CCN(c2nc3ccccc3s2)CC1	PGC1a Ac signal inconclusive | G6PC hep suppr inactive | Hep PCK1 suppr inconclusive | PGC1a hep suppr inactive
CC(C)NC(=O)N(C)C[C@H]1OCCCC[C@@H](C)Oc2ccc(NC(=O)Cc3ccccc3)cc2C(=O)N([C@@H](C)CO)C[C@H]1C	none
O=C(Nc1cccnc1)c1ccc(Oc2ccccc2)cc1	PGC1a Ac signal 78 | G6PC hep suppr inactive | Hep PCK1 suppr inactive | PGC1a hep suppr inconclusive
C[C@H]1CN([C@@H](C)CO)S(=O)(=O)c2ccc(C#CC3CCCCC3)cc2O[C@@H]1CN(C)Cc1cccnc1	none
COc1ccccc1-c1ccc2c(c1)C(C)(Cc1ccc(OC(F)(F)F)cc1)C(=O)N2 (configuration not stated)	PGC1a Ac signal inconclusive | G6PC hep suppr inactive | Hep PCK1 suppr inactive | PGC1a hep suppr inactive
O=C(CCCn1c(=O)[nH]c2cc(Cl)ccc2c1=O)NCCC1=CCCCC1	PGC1a Ac signal 73 | G6PC hep suppr inactive | Hep PCK1 suppr inconclusive | PGC1a hep suppr inactive

Source: PubChem (Broad Institute)
